{"source": "paper PMC10828771", "about": "(Haematologica, 2023)", "test_system": "OPM-2 cells", "assay": "Apoptosis and necroptosis inhibition assays", "assay_type": "cell-based, human", "procedure,_shortened": "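OPM-2 cells at 250,000 cells/mL pre-incubated 1 h at 37°C in medium containing pan-caspase inhibitor Z-VAD-FMK, necroptosis inhibitor necrostatin-1s, or DMSO. Washed (PBS for Z-VAD-FMK arm), then cultured 72 h with test compound or DMSO. Viability by Zombie-aqua staining and flow cytometry. Z-VAD-FMK arm: mean ± SD of 3 independent experiments.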", "note": "Residues, ends and D or L forms follow the SMILES beside them. *: point of attachment. Cbz = O=C(OCc1ccccc1)*; CH2F = FC*", "data": [{"smiles": "COC(=O)C[C@H](NC(=O)[C@H](C)NC(=O)[C@@H](NC(=O)OCc1ccccc1)C(C)C)C(=O)CF", "note": "[Z-VAD-FMK] (Cbz-Val-Ala-Asp(OMe)-CH2F)", "values": [{"measurement": "decrease of OSU-13-mediated cell death by pretreatment", "setting": "100 mM Z-VAD-FMK 1 h, then 1 mM OSU-13 72 h", "value": "20±6.7", "unit": "%"}]}, {"smiles": "CN1C(=O)NC(Cc2c[nH]c3c(Cl)cccc23)C1=O", "note": "(centres unmarked) [Necrostatin-1s]", "values": [{"measurement": "effect of pretreatment on OSU-13-mediated cell death", "setting": "100 μM necrostatin-1s 1 h, then 1 μM OSU-13 72 h", "value": "no measurable effect"}]}]}
